Experimental data from publication PMC5699463 (Journal of the American Chemical Society, 2017).
Values after ≈ are worked out from the molar mass of the structure shown.

Experiments:
wildtype B. subtilis = assay: Disk diffusion assay against wildtype B. subtilis; type: cell-based, Bacillus subtilis
[1] = tested on: S. aureus ΔtarO knockout strain; assay: Counterscreen: growth inhibition of WTA null; type: cell-based, Staphylococcus aureus
In short: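 Library compounds were screened in duplicate at ~15 µM final against wildtype S. aureus Newman. In parallel they were counterscreened against the WTA-null ΔtarO strain to find growth inhibition that is suppressed when WTA is absent. Growth was read as OD600 and averaged over the duplicates.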

[2] = tested on: Lipid II pool levels in S. aureus; assay: Assay to detect Lipid II abundance after antibiotic treatment; type: cell-based, Staphylococcus aureus; settings: S. aureus cultures treated for ten minutes
In short: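 S. aureus cultures were exposed for 10 min to test compound or to peptidoglycan-synthesis inhibitor controls that either deplete or accumulate Lipid II. Lipid II was then extracted and labelled with biotin-d-Lys to measure its pool level.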

TarGH = TarGH (Staphylococcus aureus, UniProt Q2G2X5); assay: ATPase activity of reconstituted TarGH in proteoliposomes; type: biochemical; settings: 1.0 µM compound; compared with TarH E169Q mutant
B. subtilis = assay: Growth inhibition of B. subtilis; type: cell-based, Bacillus subtilis
[3] = tested on: B. subtilis strain KS002 (TagGH replaced with S. aureus TarGH); assay: Disk diffusion assay against B. subtilis strain KS002 expressing S. aureus TarGH; type: cell-based, Bacillus subtilis; settings: strain expressing the S. aureus transporter
[4] = tested on: wildtype S. aureus (Newman); assay: Growth inhibition; type: cell-based, Staphylococcus aureus

**Q.** How did the zone of inhibition (wildtype B. subtilis) turn out when `Cc1c(CC(=O)N2CCC[C@H]2C(=O)O)c(=O)oc2c(C)c3occ(-c4ccc(Cl)cc4)c3cc12` [Compound 2] was run?
**A.** The zone of inhibition was “did not show a zone of inhibition”.

**Q.** What about the “activity against the ΔtarO strain” value [1] of the same compound?
**A.** The value was “no activity”.

**Q.** What about the “effect on Lipid II pool levels” value [2] of the same compound?
**A.** Its value is “depleted Lipid II”.

**Q.** And the “ATPase activity of the WT transporter in the presence of compound” value (TarGH)?
**A.** Its value is “comparable to that of a TarGH mutant containing a mutation that impairs ATP hydrolysis”.

**Q.** And the “growth inhibition of B. subtilis” value (B. subtilis)?
**A.** Its value is “did not inhibit growth”.

**Q.** And the zone of inhibition [3]?
**A.** Its zone of inhibition is “dose-dependent inhibition zone”.

**Q.** And the “minimum inhibitory concentration (MIC)” value [4]?
**A.** The value was 0.125 µg/mL (≈ 0.26 µM).

**Q.** And the “MIC relative to that of targocil” value ([4]; compared with targocil)?
**A.** The value was “eight-fold lower”.

**Q.** With `CCN(CC)c1nc2c(S(=O)(=O)c3ccc(Cl)cc3)nnn2c2cc(OC)c(OC)cc12` [targocil] as the compound, how does the “effect on Lipid II pool levels” value [2] read?
**A.** The value was “depleted Lipid II”.

**Q.** bacitracin was tested. Which “effect on Lipid II pool levels” value [2] did it give?
**A.** Its value is “depleted Lipid II”.
